Test results from ChEMBL document CHEMBL3758175, “Bis-isatin hydrazones with novel linkers: Synthesis and biological evaluation as cytotoxic agents” (Eur J Med Chem, 2016).

Columns and labels:
MCF7 [1] = assay: Cytotoxicity against human MCF7 cells assessed as cell viability after 24 hrs by crystal violet staining assay; format: functional, cell-based; settings: MCF7, 24 h
[2] = Cytotoxicity against human HCT116 cells assessed as cell viability after 24 hrs by crystal violet staining assay; format: functional, cell-based; settings: HCT-116, 24 h
In short: (§1)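 Cells were kept as monolayers in RPMI-1640 with 10% heat-inactivated FCS and 50 µg/ml gentamycin at 37 °C under 5% CO2. They were seeded at 3,000 cells/well and, 24 h later, washed with PBS (pH 7.2). Ten dilutions in fresh medium were added for 24 h at 37 °C, with a 1% DMSO vehicle control. Survivors were stained with crystal violet, lysed with 33% acetic acid and read at 490 nm against untreated cells. IC50 was taken from graphic plots; mean of at least three experiments.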

HepG2 [3] = assay: Cytotoxicity against human HepG2 cells assessed as cell viability after 24 hrs by crystal violet staining assay; format: functional, cell-based; settings: HepG2, 24 h; in short: as §1
HepG2 [4] = assay: Cytotoxicity against human HepG2 cells assessed as growth inhibition after 72 hrs by Sulforhodamine B colorimetric assay; format: functional, cell-based; settings: HepG2, 72 h
L1210 = assay: Cytotoxicity against mouse L1210 cells assessed as cell growth inhibition by MTT assay; format: functional, cell-based
[5] = Cytotoxicity against human KBV1 cells assessed as cell survival after 72 hrs by MTT assay; format: functional, cell-based; settings: KB-V1, 72 h
[6] = Cytotoxicity against human KB3-1 cells assessed as cell survival after 72 hrs by MTT assay; format: functional, cell-based; settings: KB 3-1, 72 h
MCF7 [7] = assay: Induction of apoptosis in human MCF7 cells assessed as late apoptotic cells at IC50 after 24 hrs by annexin V-FITC/propidium iodide staining based flow cytometry relative to control; format: functional
MCF7 [8] = assay: Induction of apoptosis in human MCF7 cells assessed as early apoptotic cells at IC50 after 24 hrs by annexin V-FITC/propidium iodide staining based flow cytometry (reference value: 3.70%); format: functional
MCF7 [9] = assay: Induction of apoptosis in human MCF7 cells assessed as viable cells at IC50 after 24 hrs by annexin V-FITC/propidium iodide staining based flow cytometry (reference value: 96.3%); format: functional
MCF7 [10] = assay: Cell cycle arrest in human MCF7 cells assessed as accumulation at G2/M phase at IC50 after 24 hrs by flow cytometric analysis relative to control; format: functional
MCF7 [11] = assay: Cell cycle arrest in human MCF7 cells assessed as decrease in cell level at G0/G1 phase at IC50 after 24 hrs by flow cytometric analysis relative to control; format: functional; set-up: scale not given: the % may be the effect or the level left
MCF7 [12] = assay: Cell cycle arrest in human MCF7 cells assessed as accumulation at pre-G phase at IC50 after 24 hrs by flow cytometric analysis relative to control; format: functional
MCF7 [13] = assay: Induction of apoptosis in human MCF7 cells assessed as necrotic cells at IC50 after 24 hrs by annexin V-FITC/propidium iodide staining based flow cytometry relative to control; format: functional
MCF7 [14] = assay: Induction of apoptosis in human MCF7 cells at IC50 after 24 hrs by annexin V-FITC/propidium iodide staining based flow cytometry relative to control; format: functional
MCF7 [15] = assay: Cytotoxicity against human MCF7 cells assessed as growth inhibition after 72 hrs by Sulforhodamine B colorimetric assay; format: functional, cell-based; settings: MCF7, 72 h
[16] = target: Cyclin-dependent kinase 2/cyclin E1 (Homo sapiens, UniProt P24941); assay: Inhibition of GST-tagged recombinant human CDK2/cyclin E expressed in insect SF-9 cells after 10 mins by scintillation counting analysis in presence of [gamma-33P]-ATP; set-up: species or system Sf9

| SMILES | IC50 (MCF7 [1]) | IC50 [2] | IC50 (HepG2 [3]) | further results |
| --- | --- | --- | --- | --- |
| COc1ccc2c(c1)/C(=N/NC(=O)c1cncc(C(=O)N/N=C3\C(=O)Nc4ccc(OC)cc43)c1)C(=O)N2 | 66.5 µM | 45.4 µM | 36.5 µM | – |
| O=C1Nc2ccc(F)cc2/C1=N/Nc1nc(-c2ccccc2)nc2ccccc12 | – | – | – | IC50 (HepG2 [4]): 1 µM |
| Cc1ccc2c(c1)/C(=N/NC(=O)N/N=C1\C(=O)Nc3ccc(C)cc31)C(=O)N2 | – | – | – | IC50 (L1210): 16 µM |
| Cc1ccc2c(c1)/C(=N/NC(=O)C(=O)N/N=C1\C(=O)Nc3ccc(C)cc31)C(=O)N2 | 55.9 µM | > 100 µM | > 100 µM | – |
| O=C1Nc2ccc([N+](=O)[O-])cc2/C1=N/NC(=O)c1cncc(C(=O)N/N=C2\C(=O)Nc3ccc([N+](=O)[O-])cc32)c1 | 88.8 µM | > 100 µM | 75.9 µM | – |
| COc1ccc2c(c1)/C(=N/NC(=O)c1[nH]c(C)c(C(=O)N/N=C3\C(=O)Nc4ccc(OC)cc43)c1C)C(=O)N2 | 78.8 µM | > 100 µM | 83.5 µM | – |
| O=C1Nc2ccc(Cl)cc2/C1=N/N=C1\C(=O)N(c2ccccc2)c2ccccc21 | – | – | – | IC50 [5]: 6.07 µM; IC50 [6]: 6.79 µM |
| Cc1[nH]c(C(=O)N/N=C2\C(=O)Nc3ccc([N+](=O)[O-])cc32)c(C)c1C(=O)N/N=C1\C(=O)Nc2ccc([N+](=O)[O-])cc21 | > 100 µM | > 100 µM | 86.9 µM | – |
| Cc1c(C(=O)N/N=C2\C(=O)Nc3ccccc32)c(C)n(C)c1C(=O)N/N=C1\C(=O)Nc2ccccc21 | > 100 µM | > 100 µM | > 100 µM | – |
| Cc1[nH]c(C(=O)N/N=C2\C(=O)Nc3ccccc32)c(C)c1C(=O)N/N=C1\C(=O)Nc2ccccc21 | 69.2 µM | 76.5 µM | 30.1 µM | – |
| Cc1ccc2c(c1)/C(=N/NC(=O)c1[nH]c(C)c(C(=O)N/N=C3\C(=O)Nc4ccc(C)cc43)c1C)C(=O)N2 | 46.1 µM | 45.9 µM | > 100 µM | – |
| Cc1[nH]c(C(=O)N/N=C2\C(=O)Nc3ccc(Br)cc32)c(C)c1C(=O)N/N=C1\C(=O)Nc2ccc(Br)cc21 | 36.7 µM | 37.3 µM | 32.4 µM | – |
| O=C1Nc2ccc(F)cc2/C1=N/NC(=O)c1cncc(C(=O)N/N=C2\C(=O)Nc3ccc(F)cc32)c1 | 38 µM | 24.5 µM | 76.3 µM | – |
| O=C(N/N=C1\C(=O)Nc2ccc([N+](=O)[O-])cc21)C(=O)N/N=C1\C(=O)Nc2ccc([N+](=O)[O-])cc21 | 91.2 µM | 56.2 µM | 25.8 µM | – |
| COc1ccc2c(c1)/C(=N/NC(=O)c1c(C)c(C(=O)N/N=C3\C(=O)Nc4ccc(OC)cc43)n(C)c1C)C(=O)N2 | 1.84 µM | 3.31 µM | 6.99 µM | Activity (MCF7 [7]): 0.36%; Activity (MCF7 [8]): 25%; Activity (MCF7 [9]): 74.5%; fold change (FC) (MCF7 [10]): 1.83; Activity (MCF7 [11]): 18.5%; fold change (FC) (MCF7 [12]): 5; Activity (MCF7 [13]): 0.18%; fold change (FC) (MCF7 [14]): 6.7 |
| O=C(N/N=C1\C(=O)Nc2ccc(Br)cc21)C(=O)N/N=C1\C(=O)Nc2ccc(Br)cc21 | 91.9 µM | 98.7 µM | 77.8 µM | – |
| Cc1[nH]c(C(=O)N/N=C2\C(=O)Nc3ccc(F)cc32)c(C)c1C(=O)N/N=C1\C(=O)Nc2ccc(F)cc21 | 76.3 µM | 77 µM | 78.4 µM | – |
| Cc1ccc2c(c1)/C(=N/NC(=O)c1c(C)c(C(=O)N/N=C3\C(=O)Nc4ccc(C)cc43)n(C)c1C)C(=O)N2 | 29.9 µM | 38.6 µM | 22.1 µM | – |
| O=C1Nc2ccccc2/C1=N/NC(=O)c1cncc(C(=O)N/N=C2\C(=O)Nc3ccccc32)c1 | 39.1 µM | 39.2 µM | 72.7 µM | – |
| COc1ccc(-c2nc(N/N=C3\C(=O)Nc4ccc(Cl)cc43)c3ccccc3n2)cc1OC | – | – | – | IC50 (MCF7 [15]): 2.1 µM |
| O=C1Nc2ccc(Br)cc2/C1=N/NC(=O)c1cncc(C(=O)N/N=C2\C(=O)Nc3ccc(Br)cc32)c1 | 34.5 µM | 23.7 µM | 30.1 µM | – |
| COc1cccc2c1C(=O)c1c(O)c3c(c(O)c1C2=O)C[C@@](O)(C(=O)CO)C[C@@H]3O[C@H]1C[C@H](N)[C@H](O)[C@H](C)O1 [DOXORUBICIN] | – | 3.7 µM | 3.56 µM | – |
| O=C1/C(=C2\Nc3ccccc3C2=O)Nc2ccccc21 [INDIGO] | – | – | – | IC50 [16]: 1 µM |
